MT1-MMP act inh: blockers of MT1-MMP proenzyme processing, primary screen, HT1080 RFP-PRO-GFP cells, GFP/RFP fluorescence | GFP/RFP ratio fluorescence, overnight; percent of plate control window, DMSO zero | GFP/RFP ratio change, % at 20 µM | 360,000 compounds, 0.061% hits | AID 651647, 2012;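 active = GFP/RFP ratio change of at least 30% with cell ATP level not reduced by more than half and red fluorescence within 50% of control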
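Compound: 20 µM single dose, 1% DMSO / System: HT1080 RFP-PRO-GFP cells / Controls: DMSO and RFP-L50D-GFP cell wells / Read-out basis: GFP/RFP fluorescence ratio / Schedule: overnight compound exposure at 37 °C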
MPTP inh: mitochondrial permeability transition pore inhibitors, primary screen, biochemical, isolated mouse mitochondria, absorbance; Ca2+ swelling absorbance, 30 min; inhibition, % at 10 µM; 360,000 compounds, 1.4% hits;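 active = inhibition of 50% or more, scaled per plate between neutral and stimulator controls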;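 also: 0% = DMSO wells given calcium and 100% = 1 mM EGTA wells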
SKN-1 block: suppressors of acrylamide-induced Pgst-4::GFP reporter in worms, primary screen, SKN-1 inhibitor project, whole organism, uHTS, GFP/RFP fluorescence ratio, strain VP596; 360,000 compounds, 0.49% hits; C. elegans VP596 Pgst-4::GFP/RFP ratio, 24 h; inhibition, % at 21.8 µM;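 active = interference check ratio from 0.5 to 1.5 plus GFP to RFP signal ratio inhibition reaching or exceeding a fixed threshold, cut at about 30% in these data, passing the limit was not always enough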
ATG4B inh: ATG4B protease inhibitors, primary screen, biochemical, fluorescence, uHTS; Cysteine protease ATG4B (Homo sapiens), Q9Y4P1; ATG4B cleavage of LC3-PLA2, NBD-HPC fluorescence, 1 h; inhibition, % at 8.33 µM; 340,000 compounds, 0.51% hits; in the data active = inhibition above about 40%
Target sequence (Q9Y4P1 whole entry, looked up): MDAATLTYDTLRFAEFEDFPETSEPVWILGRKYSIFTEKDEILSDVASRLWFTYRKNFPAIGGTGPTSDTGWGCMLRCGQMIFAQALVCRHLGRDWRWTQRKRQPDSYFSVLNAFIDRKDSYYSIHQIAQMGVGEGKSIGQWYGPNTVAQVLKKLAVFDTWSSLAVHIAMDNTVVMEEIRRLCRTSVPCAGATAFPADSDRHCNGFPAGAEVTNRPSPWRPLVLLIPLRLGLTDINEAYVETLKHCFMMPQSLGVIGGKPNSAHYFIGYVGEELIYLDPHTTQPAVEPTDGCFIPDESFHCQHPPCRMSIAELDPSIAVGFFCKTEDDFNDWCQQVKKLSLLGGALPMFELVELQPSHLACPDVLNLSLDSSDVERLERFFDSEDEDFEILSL
Rh123 counter: fluorescence retest of MPTP screen hits in isolated mitochondria, single concentration; membrane potential, Rhodamine 123 fluorescence; shares compounds with MPTP inh; 5,000 compounds, 78% hits; inhibition, % at 10 µM; in the data active = inhibition above about 22%;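 also: 0% = DMSO vehicle and 100% = positive control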
MPTP abs DR: mitochondrial permeability transition pore inhibitors, dose response, biochemical, absorbance, uHTS hits; isolated mitochondria swelling; IC50, µM; 780 compounds, 58% hits; shares compounds with MPTP inh; in the data active = IC50 below about 20 µM
MPTP cs DR: fluorescent counter-screen in isolated mitochondria, dose response, counter-screen for MPTP inhibitor project, biochemical, fluorescence, uHTS hits; 780 compounds, 49% hits; IC50, µM; isolated mitochondria counterscreen, fluorescence read-out; shares compounds with MPTP inh; in the data active = IC50 below about 80 µM
The depositor's hits bear a star; i = inactive; / = not tested or not shown. This is a sample that favours compounds with a hit; in the whole collection about 2.3% have one here.

SMILES	MT1-MMP act inh	MPTP inh	SKN-1 block	ATG4B inh	Rh123 counter	others
CCCCCSc1cc(OC)c(CCN(C)C)cc1OC	-0.6	83.8*	-11.4	2.2	-8.2	MPTP abs DR=6.33*;MPTP cs DR=>80
c1cncc(CNCCN2CCNCC2)c1	-3.7	-0.9	9.4	0.1	/
COc1ccc2c(c1)[C@@]13CCC=C[C@H]1[C@@H](C2)NCC3	-21.7	55.3*	15.1	-3.1	-5.7	MPTP abs DR=i;MPTP cs DR=>80
COc1ccc2c(c1)C13CCN(C)C(C2)C1CCC1(C3)OCCO1 (stereo not given)	-1.6	-0.6	6.7	-4.8	/
CSc1ccc(CN2CCN(c3ccccc3C)CC2)cc1	-0.1	-0.1	-9.7	8.8	/
Cc1cccc(CCNCc2cc3cc(C)cc(C)c3[nH]c2=O)c1	-7.3	-2.2	0.7	-10.8	/
CC(=O)c1cn(CCCOc2ccccc2)c2ccccc12	-1.0	81.8*	19.8	-3.8	56.1*
Cn1nc(-c2ccc(OCC(=O)N3CCN(Cc4ccccc4)CC3)cc2)c2ccccc2c1=O	11.7	72.0*	-10.6	-6.3	43.0*
CCOc1cccc(=NC2CCCCC2)c2c(C)n(C)c(C)c12	-33.0	62.5*	28.5	11.6	70.7*
CCN1C(=O)C(=Cc2ccc(C)s2)C(=O)N(CC)C1=S	-20.3	72.6*	44.9	12.7	-6.4
CCCCCc1nc2c(c(=O)c3ccccc3n2C)c(=O)n1C1CCCCCC1	-40.5	87.4*	17.0	-6.0	-5.0
CCOc1ccccc1N=C1SCCCN1C	-3.1	-1.1	15.1	4.6	/
CN(C)CCOc1ccc(/C(=C(/CCCl)c2ccccc2)c2ccccc2)cc1	/	105.9*	-3.2	5.8	-15.6	MPTP abs DR=6.66*;MPTP cs DR=41.1*
Cc1cccc(CCNCc2cc3cccc(C)c3[nH]c2=O)c1	5.1	66.8*	27.3	-0.8	43.7*
O=C(NCC1=C(c2ccc3ccccc3c2)C[C@@H]2CC[C@H]1N2Cc1ccco1)c1ccc([N+](=O)[O-])cc1	4.0	-1.6	-4.4	/	/
c1ccc2c(CNC3CCCCCC3)c[nH]c2c1	-1.3	71.1*	-0.4	4.8	-5.9	MPTP abs DR=8.66*;MPTP cs DR=72.8*
CCCCn1c(NS(=O)(=O)c2ccccc2)c(C(=O)OCC)c2nc3ccccc3nc21	-1.8	59.4*	-1.5	21.2	49.9*
CCc1cc(=O)oc2c(C)c(OCC(=O)N3C[C@H]4C[C@@H](C3)c3cccc(=O)n3C4)ccc12	-3.5	1.8	-0.1	-14.6	/
CC(=O)O[C@H]1CC[C@@]2(C)C(=CC(=O)C3C2CC[C@@]2(C)C3C[C@H](OC(C)=O)[C@@H]2OC(C)=O)C1 (stereo not given in full)	0.3	0.3	3.8	-4.4	/
CCN1C(=O)C(=Cc2cc(C)n(C3CC3)c2C)C(=O)N(CC)C1=S	7.1	2.9	9.0	7.5	/
CCC(=O)c1cn(Cc2ccccc2)c2ccccc12	-1.4	-1.3	-0.7	-0.2	/
Cc1ccccc1C(O)(Cc1ccccc1)C1CN2CCC1CC2 (stereo not given)	-40.6	61.8*	-12.6	-8.8	-7.3	MPTP abs DR=16.5*;MPTP cs DR=>80
CN1C2CCC1CC(OC(=O)c1ccc(Cl)cc1)C2 (stereo not given)	-3.2	-2.4	7.0	-7.3	/
O=C1NC(=O)N(Cc2ccccc2)C(=O)/C1=C\c1ccco1	-11.7	0.9	-2.8	15.7	/
CC(=O)O/C(=C1\CC2C3CC=C4CC(OC(C)=O)CCC4(C)C3CCC2(C)C1=O)C(F)(F)F (stereo not given)	1.5	1.6	-10.4	-2.6	/
SMILES	MT1-MMP act inh	MPTP inh	SKN-1 block	ATG4B inh	Rh123 counter	others
N#C/C=C/C#N	2.7	-1.3	1.5	2.9	/
COC(=O)C1=Nc2ccccc2/C1=C\c1c(O)n(-c2cc(OC)ccc2OC)c(=O)[nH]c1=O	-6.1	58.1*	-5.5	2.1	-3.3	MPTP abs DR=i;MPTP cs DR=>80
CCCCn1c(NC(=O)c2ccc(Br)o2)c(C(=O)OCC)c2nc3ccccc3nc21	-85.3	3.9	11.9	28.4	/
O=C(Nc1ccc(Cl)cc1)N1CC2CC(C1)c1cccc(=O)n1C2 (stereo not given)	3.6	59.6*	-0.8	10.7	103.0*
CN1[C@@H]2CC[C@H]1CC(OC1c3ccccc3CCc3ccccc31)C2 (stereo not given in full)	-7.2	97.4*	-19.2	1.4	0.6	MPTP abs DR=7.78*;MPTP cs DR=>80
O=C1NC(=O)C(Nc2ccccc2)C(=O)N1	3.2	-0.5	0.1	-2.8	/
CCCCCSc1cc(O)c(C(CNC)C(C)C)cc1OC (stereo not given)	2.7	15.3	10.1	9.8	/
CCOC(=O)[C@]12Cc3cc(C)ccc3[C@H]1N(C)C(=O)c1cc(OC)ccc12	-8.1	-1.7	-1.6	/	/
CN(C)C(=O)Oc1ccc(C(=O)c2ccccc2)cc1	6.1	-1.9	1.4	-0.4	/
CCC1C(c2cc(OC)c(OC)c(OC)c2)c2cc3c(cc2OC1N1CCCC1)OCO3 (stereo not given)	9.3	0.1	-8.5	-1.9	/
CCC(=NCCO)c1c(O)n(C2CCCCC2)c(=O)[nH]c1=O	-4.3	-0.5	-3.6	-7.6	/
CCC(=NCc1ccc2c(c1)OCO2)c1c(O)n(C2CCCCC2)c(=O)[nH]c1=O	-9.8	77.9*	9.3	-0.7	67.8*
CN(C)CCOC(=O)c1cn(Cc2ccccc2)c2ccccc12	-3.3	59.0*	17.1	-4.3	-7.7	MPTP abs DR=17.6*;MPTP cs DR=>80
CN1CCC(N(C)c2nc(-c3ccc([N+](=O)[O-])cc3)nc3ccccc23)CC1	-21.4	101.7*	-23.3	-1.3	-16.4
Cc1ccc(-c2cc(-c3ccccc3)cc(-c3ccccc3)[n+]2-c2ccccc2)cc1	2.5	11.3	1.0	36.0	/
CCCCN1C(=O)/C(=C\c2ccco2)C(=O)N(CCc2ccccc2)C1=O	-14.4	67.7*	-4.6	-3.4	-6.3
CN(C)c1ccc(-[n+]2c(-c3ccccc3)cc(-c3ccccc3)cc2-c2ccccc2)cc1	-5.8	1.7	-20.0	29.2	/
Cc1ccc(-c2cc(-c3ccc(C)cc3)[n+](-c3ccccc3)c(-c3ccc(C)cc3)c2)cc1	-13.9	94.9*	10.9	31.0	100.7*
Ic1ccccc1CN[C@@H]1C2CCN(CC2)[C@@H]1C(c1ccccc1)c1ccccc1	-3.3	87.4*	15.2	-1.3	0.7
c1ccc(-c2cc(-c3ccccc3)[n+](-c3ccccc3)c(-c3ccccc3)c2)cc1	-16.9	63.7*	3.2	10.0	88.9*

Screening results (PubChem BioAssay)
